Bioassay records from PubChem.
The full list was thinned out, with hits kept by preference.
Avidin fluor – compound fluoresces at 488/530 nm on avidin beads; compound fluorescence 488/530 nm, flow cytometry; active compounds read high; fluorescence (KMESF) at 10 µM; 0.38% of 220,000 active; in the data active = fluorescence above about 47
PKD1 kinase inh – blocks activity of human protein kinase D1; inhibition, % (test concentration not listed); 0.056% of 200,000 active; PKD1 kinase fluorescence polarization assay; AID 797
GSH fluor – GSH bead compound fluorescence profile | fluorescence (KMESF) at 10 µM | GSH beads flow cytometry, compound fluorescence 488/530 nm; active compounds read high | 0.25% of 190,000 active; in the data active = fluorescence above about 89;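 also: glutathione beads carrying GST-tagged Bcl family fusion proteins plus one bare bead set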
ABCG2 block – human ABCG2 inhibition, ABCB1 as counter-screen | Q9UNQ0 | IgMXP3 cells, JC-1 efflux, flow cytometry | inhibition, % at 6.6 µM | 0.1% of 190,000 active;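 active = inhibition above 80%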
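material = IgMXP3 (ABCG2) plus far-red-tagged CCRF-Adr (ABCB1) cells | amount = 3 million cells/mL, equal mix of both lines | also added = JC-1 transporter substrate | dosing = one concentration, 6.6 µM final | schedule = 10 min at 25 °C | measured by = flow cytometric JC-1 green MFI at 530 nm | read-out basis = percent efflux inhibition, scaled nicardipine 100% to DMSO 0%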
L major viab – Leishmania major promastigote growth inhibition; 9% of 200,000 active; AID 1063; inhibition, % at 10 µM; Leishmania major promastigotes, resazurin fluorescence viability;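 also: promastigotes grown with compound for 44 hours at 28 °C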
ABCB1 block – human ABCB1 inhibition, ABCG2 as counter-screen. CCRF-Adr cells, JC-1 efflux, flow cytometry. P08183. 0.067% of 190,000 active. inhibition, % at 6.6 µM; in the data active = inhibition above about 40%;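 also: higher value means more JC-1 retained so stronger ABCB1 efflux block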
Numbers stand for hits; n = inactive; x = not tested or not shown; + = active, no number. Rule as the data show it, unless noted: active = inhibition above about 50%; inactive = the rest.

SMILES | Avidin fluor | PKD1 kinase inh | GSH fluor | ABCG2 block | L major viab | ABCB1 block
O=C(COC(=O)c1c2c(nc3ccccc13)CCCCC2)c1ccc(Cl)s1 | n | n | n | n | 62 | n
CCNC(=O)NC(=O)C(C)OC(=O)c1oc2ccccc2c1CSC1CCCCC1 (configuration not stated) | n | n | n | n | 72 | n
Cc1ccc(C(=O)NC(=C(Cl)Cl)S(=O)(=O)c2ccc(C)cc2)cc1 | n | n | n | n | 62.2 | n
CCOC(=O)C1(Cc2ccccc2)CCCN(CCCn2cccn2)C1 (configuration not stated) | n | n | n | n | 90.6 | n
COc1ccccc1CNC(=O)Cn1cnc2ccccc2c1=O | n | n | 234 | n | n | n
COc1nc(-c2ccccc2)cc(-c2ccccc2)n1 | 260 | n | n | n | n | n
O=[N+]([O-])c1ccc(C2Oc3ccccc3C3CC(c4ccccc4)=NN32)s1 (configuration not stated) | n | n | n | n | 99 | n
FC(F)Sc1ccc(-n2cc(-c3ccc(Cl)cc3)[n+]3c2CCC3)cc1 | n | n | n | n | n | n
COc1ccc(Nc2nc(-c3ccccc3)nc3ccccc23)c(OC)c1 | n | n | n | n | n | n
NC(=O)c1sc(-c2ccsc2)cc1NS(=O)(=O)c1ccc(C(F)(F)F)cc1 | n | x | x | x | x | x
COc1cccc(-c2cc3nc4c(c(N5CCC6(CC5)OCCO6)n3n2)CCC4)c1 | n | n | n | n | n | n
N=c1oc2ccc3ccccc3c2cc1C(N)=S | n | n | n | n | n | n
CCOc1ccccc1-c1nc(C(N)=O)c2[nH]c(=O)n(-c3cccc(C)c3)c2n1 | n | n | n | n | 64 | n
CCN(CC)S(=O)(=O)c1ccc(C)c(NC(=S)Nc2cccc(S(=O)(=O)N3CCCCCC3)c2)c1 | n | n | n | n | 92 | n
COc1cc(NC(=O)CN2C(=O)C(c3ccccc3)=NC23CCCCCC3)cc(OC)c1 | n | n | n | n | n | n
COc1cc(Cl)c(C)cc1NC(=O)CCCn1c(=O)oc2ccccc21 | n | n | n | n | 53 | n
NS(=O)(=O)c1cc(C(=O)N=Nc2c(O)[nH]c3ccccc23)ccc1Cl | n | x | x | x | x | x
COc1ccc(C(=O)Cn2c(C)nc([N+](=O)[O-])c2Br)cc1 | n | x | x | x | x | x
Cc1cc(C)cc(C(=O)Nc2ccc(N3CCN(S(C)(=O)=O)CC3)cc2)c1 | n | n | n | n | n | n
Cc1ccc(S(=O)(=O)c2nc(NCCN(C)C)sc2Cl)cc1 | n | n | n | n | 89 | n
O=C(COC(=O)c1ccc2c(c1)OCO2)NCc1ccc(Cl)cc1 | n | n | n | n | n | n
CN(C)N1C(N)=C(C#N)C(c2ccsc2)C2=C1CCCC2=O (configuration not stated) | n | n | n | n | n | n
CCCOc1ccc2oc(=O)c3c(c2c1)CCCN3C(=O)CN(C)Cc1ccccc1 | n | n | n | n | 58 | n
O=C(Nc1ccc(F)cc1)c1sccc1SCc1cccc(C(F)(F)F)c1 | n | n | n | n | n | n
O=C(Nc1cccc(NC(=O)c2ncn[nH]2)c1)c1cccc(Cl)c1 | n | n | n | n | 100 | n
SMILES | Avidin fluor | PKD1 kinase inh | GSH fluor | ABCG2 block | L major viab | ABCB1 block
O=C(Nc1ccccc1N1CCN(c2ccccc2)CC1)C12CC3CC(CC(C3)C1)C2 | n | n | n | n | 98 | n
Cc1ncc(CN2CCN(C(C)C)C(CCO)C2)s1 (configuration not stated) | n | n | n | n | n | n
Cc1sc(NC(=O)C2CCCC2)c(C#N)c1C | n | n | n | n | n | n
COC(=O)c1ccc(Oc2cc(C)nc(SC)n2)cc1 | n | n | n | n | n | n
CCCOC(=O)c1ccc(Oc2cn[nH]c2-c2ccc(O)cc2O)cc1 | n | x | x | x | x | x
COc1ccccc1NC(=O)C(=O)NNC(=O)c1ccco1 | n | n | n | n | n | n
CNc1cc(CSc2ccc(Cl)cc2)nc(C)n1 | n | n | n | n | n | n
Cc1cc(C(F)(F)F)nn1CC(=O)NCc1ccccc1 | n | n | n | n | n | n
O=C(CSc1cccc[n+]1[O-])c1ccccc1Br | n | n | n | n | 99 | n
Cc1cc(C)cc(NC(=O)/C=C/c2ccc([N+](=O)[O-])s2)c1 | n | n | n | n | 81.7 | n
O=C(NCc1ccccc1)C(c1ccccc1)N(Cc1ccc2c(c1)OCO2)C(=O)Cc1cccs1 (configuration not stated) | n | n | n | n | 79 | n
COCCNC(=S)NC1CC2CCCC(C1)N2Cc1cccs1 (configuration not stated) | n | n | n | n | n | n
CCN(CC)C(=O)C1CCN(Cc2ccc(Br)cc2)CC1 | n | n | n | n | 92 | n
O=C(CN(C1CCCCC1)S(=O)(=O)c1ccccc1)N1CCCC1 | n | n | n | n | n | n
O=S(=O)(c1ccccc1)N1CCN(CC(O)COc2ccc3c(c2)CCC3)CC1 (configuration not stated) | n | n | n | n | n | n
Cc1ccc(C(=O)NN2C(=O)C3C(C2=O)C2C=CC3C23CC3)cc1 (configuration not stated) | n | n | n | n | n | n
CC(c1ccccc1)N1C(=O)NC(NC(=O)C(C)(C)C)(C(F)(F)F)C1=O (configuration not stated) | n | n | n | n | 52 | n
COc1ccccc1NS(=O)(=O)c1cccc(C(=O)N/N=C(\C)c2ccc3c(c2)OCCO3)c1 | n | n | n | n | 99 | n
CCOc1ccc(NC(=S)NC2CC3CCC(C2)N3Cc2ccco2)cc1 (configuration not stated) | n | n | n | n | 68.0 | n
COc1ccc(NCc2ccc3c(c2)OCO3)cc1Cl | n | n | n | n | 84 | n
COc1ccc(NS(=O)(=O)c2ccc(C(=O)N3CCN(Cc4ccccc4)CC3)cc2)cc1 | n | n | n | n | n | n
CC1CCCC(C)N1CC(C)(C)NS(=O)(=O)c1ccc(Cl)cc1 (configuration not stated) | n | n | n | n | 88.2 | n
CC(NC(=O)C(=O)NN=C1CCCCCCCCCCC1)c1ccccc1 (configuration not stated) | n | n | n | n | n | n
COc1ccc(CN2CCCCC2c2cccnc2)c(OC)c1C (configuration not stated) | x | n | x | x | 70.4 | x
O=C(N/N=C/c1cc(Br)ccc1O)c1cccc(N2CCCC2=O)c1 | n | n | n | n | 100 | n
SMILES | Avidin fluor | PKD1 kinase inh | GSH fluor | ABCG2 block | L major viab | ABCB1 block
O=C(CSc1nc2ccccc2o1)N1N=C(c2cccs2)CC1c1ccc(F)cc1 (configuration not stated) | n | n | n | n | 97 | n
CC(C)Oc1ccc(OCCNC2CCCC2)cc1 | n | n | n | n | 79 | n
O=C1c2ccccc2C(=O)c2c1ccc1c(=O)n(C3CCCCC3)[nH]c21 | n | n | n | n | 99.0 | n
CCN1CCN(c2cc(N3CCc4ccccc4C3)c(F)cc2[N+](=O)[O-])CC1 | n | n | n | n | 60.5 | n
Cc1ccc2[nH]c(=O)c(CN(Cc3ccc4c(c3)OCO4)Cc3nnnn3Cc3ccco3)cc2c1 | n | n | n | n | 100 | n
CCCS(=O)(=O)N1CCN(CCN2C(=O)c3cccc4cccc(c34)C2=O)CC1 | n | n | n | n | n | n
